Results reported in ChEMBL document CHEMBL1138851, “Synthesis, antifungal activity, and structure-activity relationships of coruscanone A analogues” (J Med Chem, 2006).
Converted amounts (≈) assume the structure as drawn.

Legend:
Candida albicans [1] = assay: Antifungal activity against Candida albicans ATCC 90028; type: functional, organism-based
Method in brief: (§1)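 Broth microdilution; samples serially diluted in 20% DMSO/saline, duplicate wells. Inoculum 1.0 × 10⁴ CFU/ml in RPMI 1640/2% dextrose/0.03% glutamine/MOPS, pH 6.0. Incubated 37 °C, 18–24 h; OD630 read before and after incubation. IC50 from percent growth vs concentration; MIC as lowest concentration with no detectable growth; MFC as no growth on agar after plating 5 μl from clear wells.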

Candida albicans [2] = assay: Antifungal activity against fluconazole-susceptible Candida albicans; type: functional, organism-based
Method in brief: as §1, with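 “wells.” for “wells. Inoculum 1.0 × 10⁴ CFU/ml in RPMI 1640/2% dextrose/0.03% glutamine/MOPS, pH 6.0.”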

Candida albicans [3] = assay: Antifungal activity against fluconazole-resistant Candida albicans; type: functional, organism-based
Method in brief: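 Broth microdilution (NCCLS-based) against patient isolate #17 (last isolate during fluconazole therapy, azole-resistant); samples serially diluted in 20% DMSO/saline, tested in duplicate. Inoculum 1.0 × 10⁴ CFU/ml in RPMI 1640/2% dextrose/0.03% glutamine/MOPS pH 6.0; 37 °C, 18–24 h; OD630 read before and after. IC50 from % growth versus concentration; MIC = no detectable growth; MFC by subculture onto agar. Means of three independent experiments.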

Cryptococcus neoformans = assay: Antifungal activity against Cryptococcus neoformans ATCC 90113; type: functional, organism-based
Method in brief: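 Serial dilutions in 20% DMSO/saline, tested in duplicate. Inoculum 1.0 × 10⁵ CFU/ml in Sabouraud dextrose broth. Incubated 30 °C, 72 h; OD630 read before and after incubation. IC50 from percent growth vs concentration; MIC as lowest concentration with no detectable growth; MFC as no growth on agar after plating 5 μl from clear wells.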

Aspergillus fumigatus = assay: Antifungal activity against Aspergillus fumigatus ATCC 90906; type: functional, organism-based
Vero = assay: Cytotoxicity against Vero cells by neutral red method; type: cell-based; conditions: Chlorocebus sabaeus
Method in brief: (§2)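 Neutral red assay on ATCC-sourced Vero (African green monkey kidney […]) and LLC-PK1 (pig kidney epithelial) cells. Top test concentration 10 μg/mL. Values are means of three independent experiments.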

LLC-PK1 = assay: Cytotoxicity against LLC-PK1 cells by neutral red method; type: cell-based; conditions: Sus scrofa; method in brief: as §2

Row | Compound | IC50 (Candida albicans [1]) [µg/mL] | MFC (Candida albicans [1]) [µg/mL] | MIC (Candida albicans [1]) [µg/mL] | IC50 (Candida albicans [2]) [µg/mL] | MFC (Candida albicans [2]) [µg/mL] | MIC (Candida albicans [2]) [µg/mL] | IC50 (Candida albicans [3]) [µg/mL] | IC50 (Cryptococcus neoformans) [µg/mL] | MFC (Cryptococcus neoformans) [µg/mL] | MIC (Cryptococcus neoformans) [µg/mL] | IC50 (Aspergillus fumigatus) [µg/mL] | MFC (Aspergillus fumigatus) [µg/mL] | MIC (Aspergillus fumigatus) [µg/mL] | IC50 (Vero) [µg/mL] | IC50 (LLC-PK1) [µg/mL] | MFC (Candida albicans [3]) [µg/mL] | MIC (Candida albicans [3]) [µg/mL]
1 | COC(/C=C/c1ccccc1)=C1\C(=O)C=C(c2ccccc2)C1=O | > 20 | > 20 | > 20 | 20 (≈ 63.2 µM) | > 20 | > 20 | 18 (≈ 56.9 µM) | > 20 | > 20 | > 20 | > 20 | > 20 | > 20 | > 10 | 5.1 (≈ 16.1 µM) |  | 
2 | CO/C(C)=C1\C(=O)C=C(C)C1=O | > 20 |  |  |  |  |  |  | > 20 |  |  | > 20 |  |  |  |  |  | 
3 | CC1=C(C)C(=O)C(=C(/C=C/c2ccccc2)OC(=O)/C=C/c2ccccc2)C1=O | > 20 |  |  |  |  |  |  | > 20 |  |  | > 20 |  |  |  |  |  | 
4 | CC1=CC(=O)/C(=C(O)/C=C/c2ccccc2)C1=O | > 20 |  |  |  |  |  |  | > 20 |  |  | > 20 |  |  |  |  |  | 
5 | CC1=CC(=O)/C(=C(O)/C=C/c2cccs2)C1=O | > 20 |  |  |  |  |  |  | > 20 |  |  | > 20 |  |  |  |  |  | 
6 | CC(=O)OC(/C=C/c1ccccc1)=C1C(=O)C(C)=C(C)C1=O | > 20 |  |  |  |  |  |  | > 20 |  |  | > 20 |  |  |  |  |  | 
7 | COC(/C=C/c1ccco1)=C1\C(=O)C=C(C)C1=O | 1.4 (≈ 5.73 µM) | 4.17 (≈ 17.1 µM) | 4.17 (≈ 17.1 µM) | 0.93 (≈ 3.81 µM) | 2.5 (≈ 10.2 µM) | 2.5 (≈ 10.2 µM) | 2.4 (≈ 9.83 µM) | 3.4 (≈ 13.9 µM) | 13 (≈ 53.2 µM) | 10 (≈ 40.9 µM) | 8.98 (≈ 36.8 µM) | 20 (≈ 81.9 µM) | 20 (≈ 81.9 µM) | 3.3 (≈ 13.5 µM) | 3.3 (≈ 13.5 µM) | 6.67 (≈ 27.3 µM) | 4.17 (≈ 17.1 µM)
8 | COC(/C=C/c1ccc(O)cc1)=C1\C(=O)C=C(C)C1=O | 3.3 (≈ 12.2 µM) | 10 (≈ 37 µM) | 10 (≈ 37 µM) | 1.86 (≈ 6.88 µM) | 13 (≈ 48.1 µM) | 5 (≈ 18.5 µM) | 5.35 (≈ 19.8 µM) | 6.95 (≈ 25.7 µM) | > 20 | > 20 | > 20 | > 20 | > 20 | 3.7 (≈ 13.7 µM) | 3.4 (≈ 12.6 µM) | 20 (≈ 74 µM) | 20 (≈ 74 µM)
9 | O=C1C=C(c2ccccc2)C(=O)/C1=C(O)\C=C\c1ccccc1 | > 20 |  |  |  |  |  |  | > 20 |  |  | > 20 |  |  |  |  |  | 
10 | CCOC(/C=C/c1ccccc1)=C1\C(=O)C=C(C)C1=O | 5.02 (≈ 18.7 µM) | 20 (≈ 74.5 µM) | 20 (≈ 74.5 µM) | 2.49 (≈ 9.28 µM) | 17 (≈ 63.4 µM) | 12 (≈ 44.7 µM) | 4.51 (≈ 16.8 µM) | 5.02 (≈ 18.7 µM) | 20 (≈ 74.5 µM) | 20 (≈ 74.5 µM) | > 20 | > 20 | > 20 | 4.8 (≈ 17.9 µM) | 4 (≈ 14.9 µM) | 20 (≈ 74.5 µM) | 13 (≈ 48.5 µM)
11 | CCOC(/C=C/c1ccccc1)=C1C(=O)C(C)=C(C)C1=O | > 20 |  |  |  |  |  |  | > 20 |  |  | > 20 |  |  |  |  |  | 
12 | COC(/C=C/c1cccs1)=C1\C(=O)C=C(C)C1=O | 1.21 (≈ 4.65 µM) | 3.33 (≈ 12.8 µM) | 3.33 (≈ 12.8 µM) | 0.74 (≈ 2.84 µM) | 2.5 (≈ 9.6 µM) | 2.5 (≈ 9.6 µM) | 1.39 (≈ 5.34 µM) | 2.49 (≈ 9.57 µM) | 12 (≈ 46.1 µM) | 12 (≈ 46.1 µM) | 9.81 (≈ 37.7 µM) | > 20 | 20 (≈ 76.8 µM) | 3 (≈ 11.5 µM) | 2.8 (≈ 10.8 µM) | 4.17 (≈ 16 µM) | 4.17 (≈ 16 µM)
13 | COC(/C=C/c1ccccc1)=C1C(=O)C(C)=C(C)C1=O | > 20 |  |  |  |  |  |  | > 20 |  |  | > 20 |  |  |  |  |  | 
14 | COC(/C=C/c1ccc(Cl)cc1)=C1\C(=O)C=C(C)C1=O | 1.39 (≈ 4.81 µM) | 4.17 (≈ 14.4 µM) | 4.17 (≈ 14.4 µM) | 0.64 (≈ 2.22 µM) | 2.92 (≈ 10.1 µM) | 2.08 (≈ 7.2 µM) | 0.86 (≈ 2.98 µM) | 2.23 (≈ 7.72 µM) | 12 (≈ 41.6 µM) | 12 (≈ 41.6 µM) | 20 (≈ 69.3 µM) | > 20 | > 20 | 5.5 (≈ 19 µM) | 3.1 (≈ 10.7 µM) | 2.92 (≈ 10.1 µM) | 2.92 (≈ 10.1 µM)
15 | CC1=CC(=O)/C(=C(O)/C=C/c2ccco2)C1=O | > 20 |  |  |  |  |  |  | > 20 |  |  | > 20 |  |  |  |  |  | 
16 | CC(=O)OC(/C=C/c1ccccc1)=C1\C(=O)C=C(C)C1=O | 8.56 (≈ 30.3 µM) | > 20 | > 20 | 3.79 (≈ 13.4 µM) | > 20 | > 20 | 5.84 (≈ 20.7 µM) | 20 (≈ 70.8 µM) | > 20 | > 20 | > 20 | > 20 | > 20 | 5.5 (≈ 19.5 µM) | 4.9 (≈ 17.4 µM) |  | 
17 | CO/C(=C1\C(=O)C=C(C)C1=O)c1ccccc1 | 10.6 (≈ 46.4 µM) | > 20 | > 20 | 7.88 (≈ 34.5 µM) | > 20 | > 20 | 6.04 (≈ 26.5 µM) | > 20 | > 20 | > 20 | > 20 | > 20 | > 20 | > 10 | > 10 |  | 
18 | CC1=CC(=O)/C(=C(O)/C=C/c2ccc(Cl)cc2)C1=O | 13 (≈ 47.3 µM) | > 20 | > 20 | 10 (≈ 36.4 µM) | > 20 | > 20 | 13 (≈ 47.3 µM) | > 20 | > 20 | > 20 | > 20 | > 20 | > 20 | > 10 | 6 (≈ 21.8 µM) |  | 
19 | CC1=C(C)C(=O)C(=C(O)/C=C/c2ccccc2)C1=O | > 20 |  |  |  |  |  |  | > 20 |  |  | > 20 |  |  |  |  |  | 
20 | CC1=C(C)C(=O)C(=C(/C=C/c2ccccc2)OC(=O)c2ccccc2)C1=O | > 20 |  |  |  |  |  |  | > 20 |  |  | > 20 |  |  |  |  |  | 
21 | CC1=CC(=O)/C(=C(\O)c2ccccc2)C1=O | > 20 |  |  |  |  |  |  | > 20 |  |  | > 20 |  |  |  |  |  | 
22 | COC(/C=C/c1ccc(OC)cc1)=C1\C(=O)C=C(C)C1=O | 3.03 (≈ 10.7 µM) | 10 (≈ 35.2 µM) | 10 (≈ 35.2 µM) | 1.56 (≈ 5.49 µM) | 6.67 (≈ 23.5 µM) | 5 (≈ 17.6 µM) | 4.29 (≈ 15.1 µM) | 3.41 (≈ 12 µM) | 17 (≈ 59.8 µM) | 15 (≈ 52.8 µM) | > 20 | > 20 | > 20 | 5 (≈ 17.6 µM) | 3.9 (≈ 13.7 µM) | 13 (≈ 45.7 µM) | 10 (≈ 35.2 µM)
23 | C[C@@H]1[C@H](O)[C@@H](C)/C=C/C=C/C=C/C=C/C=C/C=C/C=C/[C@H](O[C@@H]2O[C@H](C)[C@@H](O)[C@H](N)[C@@H]2O)C[C@@H]2O[C@](O)(C[C@@H](O)C[C@@H](O)[C@H](O)CC[C@@H](O)C[C@@H](O)CC(=O)O[C@H]1C)C[C@H](O)[C@H]2C(=O)O [AMPHOTERICIN B] | 0.15 (≈ 0.162 µM) | 1.04 (≈ 1.13 µM) | 0.63 (≈ 0.682 µM) | 0.12 (≈ 0.13 µM) |  | 0.52 (≈ 0.563 µM) | 0.17 (≈ 0.184 µM) | 0.41 (≈ 0.444 µM) | 1.67 (≈ 1.81 µM) |  | 0.73 (≈ 0.79 µM) |  |  | 7 (≈ 7.58 µM) | 2.4 (≈ 2.6 µM) | 0.83 (≈ 0.898 µM) | 0.63 (≈ 0.682 µM)
24 | COC(/C=C/c1ccccc1)=C1\C(=O)C=C(C)C1=O [CORUSCANONE A] | 0.8 (≈ 3.15 µM) | 2.08 (≈ 8.18 µM) | 2.08 (≈ 8.18 µM) | 0.47 (≈ 1.85 µM) | 1.25 (≈ 4.92 µM) | 1.25 (≈ 4.92 µM) | 0.68 (≈ 2.67 µM) | 2.04 (≈ 8.02 µM) | 8.33 (≈ 32.8 µM) | 8.33 (≈ 32.8 µM) | 19 (≈ 74.7 µM) | > 20 | > 20 | 4.9 (≈ 19.3 µM) | 3.4 (≈ 13.4 µM) | 2.08 (≈ 8.18 µM) | 2.08 (≈ 8.18 µM)
25 | COc1cccc2c1C(=O)c1c(O)c3c(c(O)c1C2=O)C[C@@](O)(C(=O)CO)C[C@@H]3O[C@H]1C[C@H](N)[C@H](O)[C@H](C)O1 [DOXORUBICIN] |  |  |  |  |  |  |  |  |  |  |  |  |  | 7.5 (≈ 13.8 µM) | 0.65 (≈ 1.2 µM) |  | 
26 | OC(Cn1cncn1)(Cn1cncn1)c1ccc(F)cc1F [FLUCONAZOLE] | 0.22 (≈ 0.718 µM) | > 200 | 0.45 (≈ 1.47 µM) | 0.24 (≈ 0.784 µM) | > 200 | 0.45 (≈ 1.47 µM) | 118 (≈ 385 µM) | 5.65 (≈ 18.4 µM) | > 200 | 37 (≈ 121 µM) | > 200 | > 200 | > 200 | > 10 | > 10 | > 200 | > 200
